Measurements: ChEMBL document CHEMBL3856229, “Hybrid Antibiotic Overcomes Resistance in P. aeruginosa by Enhancing Outer Membrane Penetration and Reducing Efflux” (J Med Chem, 2016)
Activity calls are given as the source filed them. The calls are words filed in the database; no cut-off is given here.

Columns and labels:
[1] = test system: Pseudomonas aeruginosa; assay: Antibacterial activity against multidrug-resistant/tobramycin-susceptible Pseudomonas aeruginosa isolate 86052; assay type: functional
[2] = test system: Enterococcus faecalis; assay: Antibacterial activity against Enterococcus faecalis ATCC 29212 after 24 hrs by microtitre broth dilution method; assay type: functional; details: ATCC 29212, 24 h
[3] = test system: Klebsiella pneumoniae; assay: Antibacterial activity against Klebsiella pneumoniae ATCC 13883 after 24 hrs by microtitre broth dilution method; assay type: functional; details: ATCC 13883, 24 h
[4] = test system: Pseudomonas aeruginosa; assay: Antibacterial activity against multidrug/extremely drug-resistant/colistin-susceptible Pseudomonas aeruginosa isolate 260-97103; assay type: functional
[5] = test system: Pseudomonas aeruginosa; assay: Antibacterial activity against multidrug/extremely drug-resistant/colistin-susceptible Pseudomonas aeruginosa isolate 262-101856; assay type: functional
[6] = test system: Pseudomonas aeruginosa; assay: Antibacterial activity against pandrug-resistant Pseudomonas aeruginosa isolate 91433; assay type: functional
[7] = test system: Pseudomonas aeruginosa; assay: Antibacterial activity against multidrug-resistant/tobramycin-susceptible Pseudomonas aeruginosa isolate 86067; assay type: functional
[8] = test system: Pseudomonas aeruginosa; assay: Antibacterial activity against multidrug-resistant/tobramycin-susceptible Pseudomonas aeruginosa isolate 92014; assay type: functional
[9] = test system: Pseudomonas aeruginosa; assay: Antibacterial activity against multidrug-resistant/tobramycin-susceptible Pseudomonas aeruginosa isolate 108590; assay type: functional
[10] = test system: Escherichia coli; assay: Antibacterial activity against fluoroquinolone resistant Escherichia coli isolate 90087 harboring beta-lactamase CTX-M-15/OXA-1; assay type: functional
[11] = test system: Acinetobacter baumannii; assay: Antibacterial activity against fluoroquinolone resistant Acinetobacter baumannii isolate ABO30; assay type: functional
[12] = Hemolytic activity in human erythrocytes at 1000 microg/ml after 30 mins by spectrometry; assay type: ADME, cell-based, Erythrocyte; details: read-out: Activity
[13] = test system: Pseudomonas aeruginosa; assay: Antibacterial activity against extremely drug-resistant Pseudomonas aeruginosa isolate 104354 infected in Galleria mellonella assessed as larvae survival administered as single dose measured after 24 to 96 hrs; assay type: functional
Outline: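 Galleria mellonella larvae were infected with 10^6 CFU of XDR P. aeruginosa #104354, resistant to all antipseudomonal classes except colistin. A single injected drug dose was given 2 h post-infection: 50 mg/kg with survival read at 24 h, or 75 mg/kg with survival read at 96 h. Controls were infected untreated larvae and PBS-injected larvae. Two independent experiments of 15 larvae each (n = 30).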

[14] = test system: Pseudomonas aeruginosa; assay: Antibacterial activity against Pseudomonas aeruginosa PAO1 assessed as fractional inhibitory concentration index after 18 hrs in presence of vancomycin by checkerboard method; assay type: functional
Outline: (§1)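 Checkerboard combinations of the hybrid with each partner antibiotic were tested against P. aeruginosa PAO1. Interaction is expressed as the fractional inhibitory concentration (FIC) index: ≤0.5 means synergy, 1–2 no interaction, ≥4 antagonism.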

[15] = test system: Pseudomonas aeruginosa; assay: Antibacterial activity against Pseudomonas aeruginosa PAO1 assessed as fractional inhibitory concentration index after 18 hrs in presence of chloramphenicol by checkerboard method; assay type: functional; outline: as §1
[16] = test system: Pseudomonas aeruginosa; assay: Antibacterial activity against Pseudomonas aeruginosa PAO1 assessed as fractional inhibitory concentration index after 18 hrs in presence of trimethoprim by checkerboard method; assay type: functional; outline: as §1
[17] = test system: Pseudomonas aeruginosa; assay: Antibacterial activity against Pseudomonas aeruginosa PAO1 assessed as fractional inhibitory concentration index after 18 hrs in presence of ceftazidime by checkerboard method; assay type: functional; outline: as §1
[18] = test system: Pseudomonas aeruginosa; assay: Antibacterial activity against Pseudomonas aeruginosa PAO1 assessed as fractional inhibitory concentration index after 18 hrs in presence of gentamicin by checkerboard method; assay type: functional; outline: as §1
[19] = test system: Pseudomonas aeruginosa; assay: Antibacterial activity against Pseudomonas aeruginosa PAO1 assessed as fractional inhibitory concentration index after 18 hrs in presence of colistin by checkerboard method; assay type: functional; outline: as §1
[20] = test system: Pseudomonas aeruginosa; assay: Potentiation of ciprofloxacin induced antibacterial activity against multidrug/extremely drug-resistant Pseudomonas aeruginosa isolate PA259-96918 assessed as ciprofloxacin MIC at <= […] ug/ml (reference value: […] ug/ml); assay type: functional
[21] = test system: Pseudomonas aeruginosa; assay: Potentiation of ciprofloxacin induced antibacterial activity against multidrug/extremely drug-resistant Pseudomonas aeruginosa isolate PA262-101856 assessed as ciprofloxacin MIC at <= […] ug/ml (reference value: […] to […] ug/ml); assay type: functional
[22] = test system: Pseudomonas aeruginosa; assay: Potentiation of ciprofloxacin induced antibacterial activity against multidrug/extremely drug-resistant Pseudomonas aeruginosa isolate PA264-104354 assessed as ciprofloxacin MIC at <= […] ug/ml (reference value: […] to […] ug/ml); assay type: functional
[23] = test system: Pseudomonas aeruginosa; assay: Potentiation of ciprofloxacin induced antibacterial activity against pandrug-resistant Pseudomonas aeruginosa isolate 91433 assessed as ciprofloxacin MIC at <= […] ug/ml (reference value: 4 to 8 ug/ml); assay type: functional
[24] = test system: Pseudomonas aeruginosa; assay: Potentiation of moxifloxacin induced antibacterial activity against multidrug/extremely drug-resistant Pseudomonas aeruginosa isolate PA260-97103 assessed as moxifloxacin MIC at <= […] ug/ml (reference value: […] to […] ug/ml); assay type: functional
[25] = test system: Pseudomonas aeruginosa; assay: Potentiation of moxifloxacin induced antibacterial activity against multidrug/extremely drug-resistant Pseudomonas aeruginosa isolate PA264-104354 assessed as moxifloxacin MIC at <= […] ug/ml (reference value: […] to […] ug/ml); assay type: functional
[26] = test system: Pseudomonas aeruginosa; assay: Antibacterial activity against multidrug/extremely drug-resistant Pseudomonas aeruginosa isolate PA259-96918 in presence of <= 4 ug/ml of ciprofloxacin (reference value: 2 ug/ml); assay type: functional
[27] = test system: Pseudomonas aeruginosa; assay: Antibacterial activity against multidrug/extremely drug-resistant Pseudomonas aeruginosa isolate PA262-101856 in presence of <= 4 ug/ml of ciprofloxacin (reference value: 4 ug/ml); assay type: functional
[28] = test system: Pseudomonas aeruginosa; assay: Antibacterial activity against multidrug/extremely drug-resistant Pseudomonas aeruginosa isolate PA264-104354 in presence of <= 4 ug/ml of ciprofloxacin (reference value: 4 ug/ml); assay type: functional
[29] = test system: Pseudomonas aeruginosa; assay: Antibacterial activity against pandrug-resistant Pseudomonas aeruginosa isolate 101243 in presence of <= 4 ug/ml of ciprofloxacin (reference value: 8 ug/ml); assay type: functional
[30] = test system: Pseudomonas aeruginosa; assay: Antibacterial activity against multidrug/extremely drug-resistant Pseudomonas aeruginosa isolate PA262-101856 in presence of <= 4 ug/ml of moxifloxacin (reference value: 4 ug/ml); assay type: functional
[31] = test system: Pseudomonas aeruginosa; assay: Antibacterial activity against pandrug-resistant Pseudomonas aeruginosa isolate 91433 in presence of <= 4 ug/ml of moxifloxacin (reference value: 8 ug/ml); assay type: functional
[32] = test system: Pseudomonas aeruginosa; assay: Antimotility activity against Pseudomonas aeruginosa PAO1 assessed as reduction in flagellum-dependent swimming motility after 20 hrs; assay type: functional
Outline: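 Swim plates (0.3% agar, dried and set for 60 min) were inoculated with PAO1 at OD600 1.0, with or without 0.25 µg/mL test agent. Plates were imaged after 20 h at 37 °C.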

[33] = test system: Pseudomonas aeruginosa; assay: Induction of outer membrane permeabilization in Pseudomonas aeruginosa PAO1 assessed as accumulation of propidium iodide at 8 ug/ml after 3 to 4 hrs by fluorescence microscopy; assay type: functional
Outline: (§2)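 PAO1 cells were treated with 8 µg/mL for 3 h at 37 °C, then stained with the membrane-impermeable nucleic-acid dye propidium iodide. Fluorescence microscopy and DIC imaging were compared against untreated cells.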

[34] = test system: Pseudomonas aeruginosa; assay: Induction of inner membrane permeabilization in Pseudomonas aeruginosa PAO1 assessed as accumulation of propidium iodide at 8 ug/ml after 3 to 4 hrs by fluorescence microscopy; assay type: functional; outline: as §2
[35] = Inhibition of circular DNA translation in Escherichia coli S30 extract after 60 mins by luciferase reporter gene assay
Outline: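 Translation was run in an E. coli S30 extract with a luciferase read-out. Luminescence is expressed as a percentage of the no-antibiotic control, taken as 100%.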

For `COc1c(N2C[C@@H]3CCCN(CCCCCCCCCCCCO[C@@H]4[C@@H](O[C@H]5O[C@H](CO)[C@@H](O)[C@H](N)[C@H]5O)[C@H](N)C[C@H](N)[C@H]4O[C@H]4O[C@H](CN)[C@@H](O)C[C@H]4N)[C@@H]3C2)c(F)cc2c(=O)c(C(=O)O)cn(C3CC3)c12.Cl.Cl.Cl.Cl.Cl`, the MIC [1] was 2 µg/mL, the MIC [2] was 4 µg/mL and the MIC [3] was 1 µg/mL. It also gave an MIC [4] of 1 µg/mL, an MIC [5] of 4 µg/mL and an MIC [6] of 8 µg/mL. It also gave an MIC [7] of 4 µg/mL, an MIC [8] of 4 µg/mL and an MIC [9] of 2 µg/mL. For the same compound, the MIC [10] was no less than 64 µg/mL, the MIC [11] was 8 to 64 µg/mL and the hemolysis at 0.5 h, 1000 microg/ml [12] was less than 2.5%. For the same compound, the Activity [13] was “Dose-dependent effect”, the “fractional inhibitory concentration index (FICI)” value [14] was 0.26 and the “fractional inhibitory concentration index (FICI)” value [15] was 0.15. For the same compound, the “fractional inhibitory concentration index (FICI)” value [16] was 0.25, the “fractional inhibitory concentration index (FICI)” value [17] was 0.37 and the “fractional inhibitory concentration index (FICI)” value [18] was 5. The “fractional inhibitory concentration index (FICI)” value [19] was 0.37, the MIC [20] was less than 1 µg/mL and the MIC [21] was 1 µg/mL. It also gave an MIC [22] of 1 µg/mL, an MIC [23] of 0.25 µg/mL and an MIC [24] of 1 µg/mL. The MIC [25] was 1 µg/mL, the MIC [26] was less than 0.5 µg/mL and the MIC [27] was less than 0.5 µg/mL. The MIC [28] was less than 0.5 µg/mL, the MIC [29] was less than 1 µg/mL and the MIC [30] was less than 1 µg/mL. For the same compound, the MIC [31] was less than 1 µg/mL, the Activity [32] was “Dose-dependent effect” and the Activity [33] was “Active”. The Activity [34] was “Active” and the IC50 [35] was 4.7 µM.
